Published values from different studies.
Protocols differ between the studies behind these lines.
Target: Fibroblast growth factor receptor 4 (FGFR4, Homo sapiens, UniProt P22455)

CNC(=O)c1cc(Oc2ccc(NC(=O)Nc3ccc(Cl)c(C(F)(F)F)c3)cc2)ccn1
inhibition (enzyme activity; inhibitor; 10 µM): 47%

CCN(CC)c1ccc(C2=NNC(=O)CC2C)cc1[N+](=O)[O-] (centres unmarked)
remaining activity (enzyme activity; inhibitor; 10 µM): 93%

CN(C)CC#Cc1ccc(OCCCc2sc(N3CCc4cccc(C(=O)Nc5nc6ccccc6s5)c4C3)nc2C(=O)O)c(F)c1
remaining binding (cell-free assay; competition with immobilised ligand; 1 µM): 100%

Cc1sc(C(=O)NC2COC2)cc1-n1cc(NC(=O)Nc2c(F)cccc2Cl)cn1
remaining activity (enzyme activity; inhibitor; 10 µM): 96.8%

COc1cc(-c2cn(C3CCc4c(F)cccc4N(CC(F)(F)F)C3=O)nn2)ccc1-n1cnc(C)c1 (centres unmarked)
remaining binding (cell-free assay; competition with immobilised ligand; 1 µM): 100%

Cc1ccc(C(=O)Nc2ccc(CN3CCN(C)CC3)c(C(F)(F)F)c2)cc1C#Cc1cnc2cccnn12
remaining signal (cell-free assay; 23.5 nM): 49%

Cn1cc(Cl)c2c(Oc3c(F)cc(Nc4cc(Cl)nc(N)n4)cc3F)ccnc21
remaining binding (cell-free assay; competition with immobilised ligand; 0.1 µM): 86%

COc1cc2ncnc(Nc3ccc(Oc4ccccc4)cc3C)c2cc1OC
inhibition (enzyme activity; inhibitor; 1 µM): -3%

CC(C)(O)c1cncc(-c2nc3ccc(F)cc3n2C2CC2)c1
remaining binding (cell-free assay; competition with immobilised ligand; 1 µM): 100%

Nc1ncnc2occ(-c3ccc(NC(=O)Nc4cc(C(F)(F)F)ccc4F)cc3)c12
remaining signal (cell-free assay; 20 µM): 0.1%

CC/C(=N\NC(=O)NCc1cccc(O)c1)c1ccc(O)c(C)c1O
inhibition (enzyme activity; inhibitor; 0.1 µM): 3.3%

Cc1cc(-n2nc(Cc3cc(F)cc(C(F)(F)F)c3)nc2C)ccc1C(N)=O
remaining binding (cell-free assay; competition with immobilised ligand; 1 µM): 100%

CCCOc1ccc(OC)c(F)c1C(=O)c1ccc(C(=O)N[C@@H]2CNC[C@H]2NC(=O)c2ccc3[nH]ncc3c2)cc1
remaining activity (enzyme activity; inhibitor; 10 µM): 75%

O=C1NC(=O)c2cc(Nc3ccc(F)cc3)c(Nc3ccc(F)cc3)cc21
remaining signal (cell-free assay; 0.5 µM): 95.5%

Cc1cc(NC(=O)c2cccc3cc(-c4cccc5[nH]nc(N)c45)ccc23)ccc1F
activity vs control (enzyme activity; inhibitor; 0.1 µM): 101%

N#CCCc1ccc2c(c1)-c1[nH]c3ccc([N+](=O)[O-])cc3c1CC(=O)N2
remaining signal (cell-free assay; 0.5 µM): 89.1%

CC(C)(O)[C@H]1CC[C@H](Nc2ccc3ncc(-c4cccc(C(F)(F)F)c4)n3n2)CC1
remaining activity (enzyme activity; inhibitor; 1 µM): 108%

O=C(Nc1cccnn1)N1CCC(=Cc2cccc(Oc3ccc(C(F)(F)F)cn3)c2)CC1
remaining binding (cell-free assay; competition with immobilised ligand; 1 µM): 100%

CC(C)(C)c1nc(-c2cccc(NS(=O)(=O)c3c(F)cccc3F)c2F)c(-c2ccnc(N)n2)s1
remaining activity (enzyme activity; inhibitor; radiometric; 1 µM): 93%

COc1cc2nccc(Oc3ccc(NC(=O)c4c5n(n(-c6ccc(F)cc6)c4=O)CCCC5)cc3)c2cc1OC
inhibition (enzyme activity; inhibitor; 0.1 µM): 5%

CCN(CC)CCNC(=O)c1c(C)[nH]c(/C=C2\C(=O)Nc3ccc(F)cc32)c1C
inhibition (enzyme activity; inhibitor; 0.3 µM): -11%

CS(=O)(=O)N1CCCC(NC(=O)[C@H](CCC2CCCCC2)NC(=O)c2ccc(CNC(=O)c3cnc4ccccn34)cc2)C1 (some centres unmarked)
remaining binding (cell-free assay; competition with immobilised ligand; 0.1 µM): 100%

Cc1ccc(NC(=O)c2ccc(C)c(C(F)(F)F)c2)cc1C#Cc1nn(C2CCC(O)CC2)c2ncnc(N)c12 (centres unmarked)
remaining signal (cell-free assay; 10 µM): 33%
